Laboratory results published in ChEMBL document CHEMBL5357042, “Discovery of imidazo[1,2-b]pyridazine-containing TAK1 kinase inhibitors with excellent activities against multiple myeloma” (RSC Med Chem, 2024).
The source made the active and inactive calls. The rule behind the calls is not given here.

Legend:
[1] = biological target: T1, Mitogen-activated protein kinase kinase kinase 7 (Homo sapiens) (UniProt O43318); assay: Inhibition of TAK1 (unknown origin) at 100 nM by ADP-Glo kinase assay
T1 sequence (whole entry): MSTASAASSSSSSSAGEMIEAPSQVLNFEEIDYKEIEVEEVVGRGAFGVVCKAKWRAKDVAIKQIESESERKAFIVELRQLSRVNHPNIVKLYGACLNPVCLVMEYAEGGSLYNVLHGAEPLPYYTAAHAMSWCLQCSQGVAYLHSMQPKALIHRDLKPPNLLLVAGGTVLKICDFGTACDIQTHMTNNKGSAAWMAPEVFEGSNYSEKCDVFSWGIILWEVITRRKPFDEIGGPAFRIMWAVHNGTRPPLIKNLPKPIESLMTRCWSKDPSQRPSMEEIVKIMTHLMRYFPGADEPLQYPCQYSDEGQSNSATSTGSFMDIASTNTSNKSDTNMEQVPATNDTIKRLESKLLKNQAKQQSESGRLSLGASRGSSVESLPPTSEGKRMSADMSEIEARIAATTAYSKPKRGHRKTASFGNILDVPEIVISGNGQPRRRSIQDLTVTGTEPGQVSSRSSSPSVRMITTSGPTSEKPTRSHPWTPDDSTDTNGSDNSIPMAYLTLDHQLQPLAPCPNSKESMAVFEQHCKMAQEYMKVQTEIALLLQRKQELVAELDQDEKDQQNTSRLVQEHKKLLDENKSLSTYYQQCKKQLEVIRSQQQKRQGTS

[2] = biological target: T1, Mitogen-activated protein kinase kinase kinase 7 (Homo sapiens); assay: Inhibition of TAK1 (unknown origin) at 500 nM by ADP-Glo kinase assay
MPC-11 [3] = assay: Cytotoxicity against mouse MPC-11 cells assessed as reduction in cell viability at 0.2 to 1 uM to incubated for 72 hrs by CellTiter-Blue assay; assay type: functional, cell-based; conditions: dose 0.2-1 µM
Summary of the method: (§1)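 H929 (RPMI, 10% heat-inactivated FBS) or MPC-11 (DMEM, 10% FBS) cells, under 10 passages, 37 °C, 5% CO₂; 4–5 × 10³ cells/well seeded, 24 h, then compound at various concentrations for 72 h. CellTiter-Blue added for 3 h, fluorescence ex/em 560/590 nm. Normalized to DMSO-treated cells; triplicate, mean and standard deviation.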

[4] = biological target: T1, Mitogen-activated protein kinase kinase kinase 7 (Homo sapiens); assay: Inhibition of TAK1 (unknown origin) at 20 nM by ADP-Glo kinase assay
MPC-11 [5] = assay: Cytotoxicity against mouse MPC-11 cells assessed as reduction in cell viability incubated for 72 hrs by CellTiter-Blue assay; assay type: functional; summary of the method: as §1
NCI-H929 = assay: Cytotoxicity against human NCI-H929 cells assessed as reduction in cell viability incubated for 72 hrs by CellTiter-Blue assay; assay type: functional; summary of the method: as §1
[6] = biological target: Mitogen-activated protein kinase kinase kinase 7 (Homo sapiens, UniProt O43318); assay: Inhibition of human TAK1 using casein as substrate in presence of [gamma-33P]-ATP by radiometric hotspot kinase assay
MPC-11 [7] = assay: Cytotoxicity against mouse MPC-11 cells assessed as reduction in cell viability at 200 nM incubated for 72 hrs by CellTiter-Blue assay; assay type: functional; summary of the method: as §1
[8] = biological target: Mitogen-activated protein kinase kinase kinase 7 (Mus musculus) (UniProt Q62073); assay: Inhibition of TAK1 in mouse MPC-11 cells assessed as reduction in TAK1 phosphorylation at Ser412 residue at 0.1 to 0.5 uM incubated for 48 hrs by Western blot analysis; assay type: cell-based; conditions: dose 0.1-0.5 µM
Sequence of Mitogen-activated protein kinase kinase kinase 7 (Mus musculus) (Q62073 whole entry): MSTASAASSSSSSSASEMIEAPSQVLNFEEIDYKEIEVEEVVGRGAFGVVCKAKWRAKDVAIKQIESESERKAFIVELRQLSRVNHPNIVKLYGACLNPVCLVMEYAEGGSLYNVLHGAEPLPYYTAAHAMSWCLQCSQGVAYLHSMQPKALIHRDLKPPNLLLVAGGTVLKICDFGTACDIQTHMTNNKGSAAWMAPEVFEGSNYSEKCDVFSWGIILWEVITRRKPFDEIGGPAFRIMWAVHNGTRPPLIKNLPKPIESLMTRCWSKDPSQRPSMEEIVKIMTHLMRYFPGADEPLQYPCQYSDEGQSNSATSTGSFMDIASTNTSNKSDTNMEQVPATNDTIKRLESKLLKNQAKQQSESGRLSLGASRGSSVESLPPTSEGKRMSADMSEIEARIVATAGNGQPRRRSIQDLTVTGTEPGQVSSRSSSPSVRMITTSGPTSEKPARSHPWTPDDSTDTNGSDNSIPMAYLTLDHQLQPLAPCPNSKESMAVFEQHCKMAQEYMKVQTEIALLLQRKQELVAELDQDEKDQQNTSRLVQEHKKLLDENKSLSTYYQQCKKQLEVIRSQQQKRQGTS
Summary of the method: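 MPC-11 cells (0.5–1 × 10⁶/well) seeded, treated after 24 h for 48 h; DMSO control. BCA protein quantitation, 10% SDS-PAGE, PVDF; pTAK1, TAK1, β-actin antibodies overnight 4 °C, HRP secondaries 2 h 24 °C, chemiluminescence. Bands quantified relative to actin; duplicates, mean and standard deviation.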

SMILES | inhibition [1] [%] | inhibition [2] [%] | other results
COCCN1CCN(c2ccc3ncc(-c4ccc5[nH]nc(C)c5c4)n3n2)CC1 | 46 | > 50 | 
C[C@@H]1CN(c2ccc3ncc(-c4ccc5cn[nH]c5c4)n3n2)C[C@H](C)O1 | > 50 | > 50 | 
Cc1n[nH]c2ccc(-c3cnc4cccnn34)cc12 | 26 |  | 
C[C@@H]1CN(c2ccc3ncc(-c4cccc(C#N)c4)n3n2)C[C@H](C)O1 |  | < 50 | 
Cc1n[nH]c2ccc(-c3cnc4ccc(N5C[C@@H](C)O[C@H](C)C5)nn34)cc12 | > 50 | > 50 | Activity (MPC-11 [3]): Active; inhibition [4]: > 50%
C[C@@H]1CN(c2ccc3ncc(-c4cccc(S(C)(=O)=O)c4)n3n2)C[C@H](C)O1 |  | < 50 | 
C[C@@H]1CN(c2ccc3ncc(-c4ccc(C#N)cc4)n3n2)C[C@H](C)O1 |  | < 50 | 
C[C@@H]1CN(c2ccc3ncc(-c4ccc(C(F)(F)F)cc4)n3n2)C[C@H](C)O1 |  | < 50 | 
C[C@@H]1CN(c2ccc3ncc(-c4ccc(OC(F)(F)F)cc4)n3n2)C[C@H](C)O1 |  | < 50 | 
Cc1n[nH]c2ccc(-c3cnc4ccc(N5C[C@H]6C[C@@H]5CO6)nn34)cc12 | > 50 | > 50 | Activity (MPC-11 [3]): Active; GI50 (MPC-11 [5]): 155 nM; inhibition [4]: > 50%; GI50 (NCI-H929): 71 nM
C[C@@H]1CN(c2ccc3ncc(-c4ccc5[nH]ncc5c4)n3n2)C[C@H](C)O1 | > 50 | > 50 | 
C[C@@H]1CN(c2ccc3ncc(-c4ccc(S(N)(=O)=O)cc4)n3n2)C[C@H](C)O1 |  | < 50 | 
Cc1n[nH]c2ccc(-c3cnc4ccc(N5CCOCC5)nn34)cc12 | 91 | > 50 | 
C[C@@H]1CN(c2ccc3ncc(-c4ccc(Cl)cc4)n3n2)C[C@H](C)O1 |  | < 50 | 
C[C@@H]1CN(c2ccc3ncc(-c4ccc5cnn(C)c5c4)n3n2)C[C@H](C)O1 | > 50 | > 50 | 
Cc1nc2ccc(N3C[C@@H](C)O[C@@H](C)C3)nn2c1-c1ccc2[nH]nc(C)c2c1 |  | < 50 | 
C[C@@H]1CN(c2ccc3ncc(-c4ccc(C(N)=O)cc4)n3n2)C[C@H](C)O1 | < 50 | 74 | 
Cc1n[nH]c2ccc(-c3cnc4ccc(N5C[C@@H]6C[C@H]5CO6)nn34)cc12 | > 50 | > 50 | Activity (MPC-11 [3]): Active; GI50 (MPC-11 [5]): 101 nM; inhibition [4]: > 50%; GI50 (NCI-H929): 45 nM

SMILES | inhibition [1] [%] | inhibition [2] [%] | other results
C[C@@H]1CN(c2ccc3ncc(-c4ccc(CC#N)cc4)n3n2)C[C@H](C)O1 |  | < 50 | 
CCCn1/c(=N/C(=O)c2cccc(C(N)=O)c2)[nH]c2ccccc21 |  |  | GI50 (MPC-11 [5]): 8500 nM; IC50 [6]: 187 nM; GI50 (NCI-H929): 51000 nM
C[C@@H]1CN(c2ccc3ncc(-c4cccc5[nH]ncc45)n3n2)C[C@H](C)O1 |  | < 50 | 
C[C@@H]1CN(c2ccc3ncc(-c4ccccc4)n3n2)C[C@H](C)O1 |  | < 50 | 
C[C@@H]1CN(c2ccc3ncc(-c4ccc5c(cnn5C)c4)n3n2)C[C@H](C)O1 |  | < 50 | 
Cc1n[nH]c2ccc(-c3cnc4ccc(N5CCO[C@H](C)C5)nn34)cc12 | > 50 | > 50 | Activity (MPC-11 [3]): Active; inhibition [4]: > 50%; inhibition at 0.2 µM (MPC-11 [7]): ~50%
C[C@@H]1CN(c2ccc3ncc(-c4ccc5c(c4)CC(=O)N5)n3n2)C[C@H](C)O1 |  | < 50 | 
CNC(=O)c1ccc(-c2cnc3ccc(N4C[C@@H](C)O[C@@H](C)C4)nn23)cc1 |  | < 50 | 
Cc1n[nH]c2ccc(-c3cnc4ccc(N5CCOC(C)(C)C5)nn34)cc12 | > 50 | 100 | Activity (MPC-11 [3]): Active; GI50 (MPC-11 [5]): 126 nM; inhibition [4]: > 50%; GI50 (NCI-H929): 24 nM
C[C@@H]1CN(c2ccc3ncc(-c4cccnc4)n3n2)C[C@H](C)O1 |  | < 50 | 
C[C@@H]1CN(c2ccc3ncc(-c4ccncc4)n3n2)C[C@H](C)O1 |  | < 50 | 
Cc1n[nH]c2ccc(-c3cnc4ccc(N5CC6CCC(C5)O6)nn34)cc12 | > 50 | > 50 | Activity (MPC-11 [3]): Active; GI50 (MPC-11 [5]): 131 nM; inhibition [4]: > 50%; GI50 (NCI-H929): 33 nM
CCc1n[nH]c2ccc(-c3cnc4ccc(N5C[C@@H](C)O[C@@H](C)C5)nn34)cc12 | > 50 | 100 | GI50 (MPC-11 [5]): 94 nM; inhibition [4]: > 50%; GI50 (NCI-H929): 30 nM
C[C@@H]1CN(c2ccc3ncc(-c4ccc(F)c(C#N)c4)n3n2)C[C@H](C)O1 |  | < 50 | 
C[C@@H]1CN(c2ccc3ncc(-c4ccc(F)cc4)n3n2)C[C@H](C)O1 |  | < 50 | 
Cc1n[nH]c2ccc(-c3cnc4ccc(N5CCO[C@@H](C)C5)nn34)cc12 | > 50 | 100 | Activity (MPC-11 [3]): inactive; inhibition [4]: > 50%; inhibition (MPC-11 [7]): inactive
Cc1n[nH]c2ccc(-c3cnc4ccc(N5C[C@@H](C)O[C@@H](C)C5)nn34)cc12 | 95 | 100 | GI50 (MPC-11 [5]): 72 nM; inhibition [8]: Active; inhibition [4]: > 50%; GI50 (NCI-H929): 87 nM
